Published values from different studies.
Lines come from different studies, so protocols differ.
Target: Dual specificity protein kinase CLK3 (CLK3, Homo sapiens, UniProt P49761)
Method: competition with immobilised ligand

`CN(CCCC(F)(F)F)c1nccc(-c2cnn3ncccc23)n1` has a remaining binding of 84% (binding; 1 µM).
The remaining binding of `COc1cc(Nc2nccc(-c3cnn4nc(OC)ccc34)n2)cc(C(F)(F)F)c1` is reported as 92% (binding; 1 µM).
The remaining binding of `CCN1CCN(Cc2ccc(C(=O)Nc3ccc(C)c(Oc4ccc5c(c4)CC(=O)N5)c3)cc2C(F)(F)F)CC1` is reported as 100% (binding; 1 µM).
`O=C(c1ccc(Nc2ncc(Cl)c(-c3cc4ccccc4s3)n2)cc1)N1CCC(N2CCCC2)CC1` gave a remaining binding of 7.4% (binding; 1 µM).
With `CN(C(=O)c1ccccc1)c1cc(N(C)c2ccc3c(c2)CCc2ccc(C(=O)NCCN4CCOCC4)cc2C3=O)ccc1F` the remaining binding was 100% (cell-free assay; 1 µM).
`FC(F)(F)Oc1cccc(-c2cnc3ccc(-c4ccncc4)nn23)c1` has a remaining binding of 8.1% (cell-free assay; 5 µM).
With `C=CC(=O)N1CCC(C(=O)NCC(=O)N2CCN(c3nc(-c4cnc(N)nc4C(F)F)nc(N4CCOCC4)n3)CC2)CC1` the remaining binding was 97% (binding; 1 µM).
`O=S(=O)(NC1CCC(c2cc(F)ccc2F)(S(=O)(=O)c2ccc(Cl)cc2)CC1)C(F)(F)F` (centres unmarked) has a remaining binding of 86% (cell-free assay; 1 µM).
`O=C(NCC1CCOCC1)c1n[nH]cc1NC(=O)c1c(F)cccc1F` has a remaining binding of 64% (binding; 1 µM).
`CO[C@@H](C)c1c(Nc2ccc([C@@H](N(C)C(=O)C3CCS(=O)(=O)CC3)C(F)(F)F)cc2)cnc2cc(Cl)nn12` gave a remaining binding of 87% (cell-free assay; 1 µM).
For `O=C(c1ccc(Nc2ncc(Cl)c(-c3ccc(Cl)s3)n2)cc1)N1CCC(N2CCCC2)CC1`, the remaining binding was 15% (binding; 1 µM).
For `COc1cnc(Nc2cccc(S(N)(=O)=O)c2)nc1N1CCN(c2ccccc2)CC1`, the remaining binding was 97% (binding; 1 µM).
With `O=C(NCCCN1CCOCC1)c1ccc(Nc2nccc(-c3cc4ccccc4s3)n2)cc1` the remaining binding was 84% (binding; 1 µM).
For `O=C(NCCCC1CCCCC1)c1ccc(CNC(=O)c2cnn(-c3ccccc3)c2C(F)(F)F)cc1`, the remaining binding was 100% (cell-free assay; 0.1 µM).
